Eight molecules from ChEMBL document CHEMBL1152522, “RCAI-37, 56, 59, 60, 92, 101, and 102, cyclitol and carbasugar analogs of KRN7000: their synthesis and bioactivity for mouse lymphocytes to produce Th1-biased cytokines” (2009) can be followed below.

Structures are written as SMILES. Active and inactive are the calls of the source. The calls are words filed in the database; no cut-off is given here.

Experiment [1] deals with Mus musculus. As to the kind of experiment: Immunostimulatory activity in C57BL/6 mouse assessed as increase in serum IFN-gamma production at 10 ug/mL, iv after 10 to 60 hrs post-injection by ELISA. Format: functional, organism-based. In a few lines:
(§1)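 C57BL/6 mice, 8–16 wk old, kept specific pathogen-free. Glycolipid stock (1.0 mg/mL in DMSO) diluted to 10 µg/mL in Dulbecco's PBS just before dosing; 200 µL given iv. Retro-orbital heparinized blood taken at 3, 6, 12, 24, 36, 48 and 60 h for plasma. IFN-γ measured by ELISA; IL-4 and IL-12p70 by cytometric bead array. Mean ± SD of 3 mice; experiment repeated three times.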

Experiment [2] deals with Mus musculus. As to the kind of experiment: Immunostimulatory activity in C57BL/6 mouse assessed as increase in serum IL-12p70 production at 10 ug/mL, iv after 3 to 24 hrs post-injection by cytometric bead array method. Format: functional, organism-based. In a few lines:
as §1

The subject of experiment [3] is Mus musculus. As to the kind of experiment: Immunostimulatory activity in C57BL/6 mouse assessed as increase in serum IL4 production at 10 ug/mL, iv after 3 to 24 hrs post-injection by cytometric bead array method. Format: functional, organism-based. The gist of the method:
as §1

In experiment [4] the test system is Mus musculus. As to the kind of experiment: Immunostimulatory activity in C57BL/6 mouse assessed as mild increase in serum IFN-gamma production at 10 ug/mL, iv after 10 to 60 hrs post-injection by ELISA. Format: functional, organism-based. In a few lines: as §1
The subject of experiment [5] is Mus musculus. As to the kind of experiment: Immunostimulatory activity in C57BL/6 mouse assessed as increase in serum IL-12p70 production at 10 ug/mL, iv after 3 hrs post-injection by cytometric bead array method. Format: functional, organism-based. In a few lines:
as §1

Experiment [6] deals with Mus musculus. As to the kind of experiment: Immunostimulatory activity in C57BL/6 mouse assessed as increase in serum IFN-gamma production at 10 ug/mL, iv after 24 hrs post-injection by ELISA. The format is functional, organism-based. In a few lines: as §1
For experiment [7], the system named is Mus musculus. As to the kind of experiment: Immunostimulatory activity in C57BL/6 mouse assessed as increase in serum IL-12p70 production at 10 ug/mL, iv after 6 hrs post-injection by cytometric bead array method. The format is functional, organism-based. In a few lines:
as §1

In another experiment the test system is PBMC. As to the kind of experiment: Immunostimulatory activity in human PBMC assessed as increase in IFN-gamma production by ELISA. Format: functional, cell-based.
Experiment [8] has as its system Mus musculus. As to the kind of experiment: Immunostimulatory activity in C57BL/6 mouse assessed as increase in serum IFN-gamma production at 10 ug/mL, iv after 36 hrs post-injection by ELISA. The format is functional, organism-based. The gist of the method:
as §1

For experiment [9], the system named is Mus musculus. As to the kind of experiment: Ratio of KRN700 to compound activity for increase in serum IL4 production in C57BL/6 mouse at 10 ug/mL, iv after 3 to 24 hrs post-injection by cytometric bead array method. Format: functional.

Take `CCCCCCCCCCCCCCCCCCCCCCCCCC(=O)N[C@@H](CO[C@@H]1[C@H](O)[C@@H](O)[C@@H](O)[C@@H](O)[C@@H]1O)[C@H](O)[C@H](O)CCCCCCCCCCCCCC`: the outcome in the experiment with Mus musculus [1], in the experiment on Mus musculus [2] and in the experiment with Mus musculus [3] was inactive.
As to `C[C@H]1O[C@H](O)[C@H](O)[C@@H](O)[C@H]1O`, in the experiment on Mus musculus [1], the outcome was Active.
With `CCCCCCCCCCCCCCCCCCCCCCCCCC(=O)N[C@@H](CO[C@H]1C[C@H](C)[C@H](O)[C@H](O)[C@H]1O)[C@H](O)[C@H](O)CCCCCCCCCCCCCC`, in the experiment on Mus musculus [4], the outcome was Active.
As to `CCCCCCCCCCCCCCCCCCCCCCCCCC(=O)N[C@@H](CO[C@H]1C[C@H](COC)[C@H](O)[C@H](O)[C@H]1O)[C@H](O)[C@H](O)CCCCCCCCCCCCCC`, the result with Mus musculus [4] was Active.
For `CCCCCCCCCCCCCCCCCCCCCCCCCC(=O)N[C@@H](CO[C@@H]1[C@H](O)[C@@H](O)[C@H](O)[C@@H](O)[C@@H]1O)[C@H](O)[C@H](O)CCCCCCCCCCCCCC`, the result with Mus musculus [1], in the experiment with Mus musculus [2] and in the experiment with Mus musculus [3] was inactive.
Regarding `CCCCCCCCCCCCCCCCCCCCCCCCCC(=O)N[C@@H](CO[C@H]1C[C@H](CO)[C@H](O)[C@H](O)[C@H]1O)[C@H](O)[C@H](O)CCCCCCCCCCCCCC`, the result with Mus musculus [5], in the experiment with Mus musculus [6], in the experiment with Mus musculus [7], in the experiment with PBMC and in the experiment on Mus musculus [8] was Active. The Ratio in the experiment with Mus musculus [9] is reported as 0.5.
Regarding `CCCCCCCCCCCCCCCCCCCCCCCCCC(=O)N[C@@H](CO[C@H]1C[C@H](OC)[C@H](O)[C@H](O)[C@H]1O)[C@H](O)[C@H](O)CCCCCCCCCCCCCC`, the result with Mus musculus [1] and in the experiment with Mus musculus [3] was Active.
On to `CCCCCCCCCCCCCCCCCCCCCCCCCC(=O)N[C@@H](CO[C@H]1C[C@H](O)[C@H](O)[C@H](O)[C@H]1O)[C@H](O)[C@H](O)CCCCCCCCCCCCCC`, for which the outcome with Mus musculus [1], in the experiment on Mus musculus [3] and with PBMC was Active.
